hERG rescue: hERG (human) protection from proarrhythmic block; CHO-hERG, FluxOR thallium flux, dofetilide IC70 present; AID 1511; activation (rescue from dofetilide block), less the hit threshold, % at 10 µM; Q12809; 310,000 compounds, 0.51% hits;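 active = activation above the mean of controls blocked by dofetilide plus 5 SD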;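 note: thallium influx through hERG after potassium depolarization seen as dye fluorescence rise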
Kir21 block: Kir2.1 (mouse) channel inhibition | P35561 | HEK293-Kir2.1, FluxOR thallium flux fluorescence; active compounds read low | AID 1672 | B-score at 10 µM | 310,000 compounds, 0.85% hits;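 active = fluorescence ratio B-score at or below minus 3 SD of library scores, with starting-brightness B-score within 2 SD, cut at about -4.2 in these data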;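 note: channel flux triggered by added potassium and thallium sulfate stimulus; B-score of peak minus minimum fluorescence over baseline after thallium stimulus; more negative B-score means stronger Kir2.1 block with less thallium influx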
KCNQ1 block: human KCNQ1 channel inhibition; P51787; 310,000 compounds, 1.3% hits; CHO-K1 KCNQ1, FluxOR thallium flux fluorescence; active compounds read high; B-score at 10 µM;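 active = compounds whose thallium flux B-score, printed positive for inhibition, exceeds three library SD while starting fluorescence stays within three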;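 note: channel opened by potassium depolarization with thallium stimulus after 20 min compound exposure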
Target sequence (P51787 whole entry, looked up): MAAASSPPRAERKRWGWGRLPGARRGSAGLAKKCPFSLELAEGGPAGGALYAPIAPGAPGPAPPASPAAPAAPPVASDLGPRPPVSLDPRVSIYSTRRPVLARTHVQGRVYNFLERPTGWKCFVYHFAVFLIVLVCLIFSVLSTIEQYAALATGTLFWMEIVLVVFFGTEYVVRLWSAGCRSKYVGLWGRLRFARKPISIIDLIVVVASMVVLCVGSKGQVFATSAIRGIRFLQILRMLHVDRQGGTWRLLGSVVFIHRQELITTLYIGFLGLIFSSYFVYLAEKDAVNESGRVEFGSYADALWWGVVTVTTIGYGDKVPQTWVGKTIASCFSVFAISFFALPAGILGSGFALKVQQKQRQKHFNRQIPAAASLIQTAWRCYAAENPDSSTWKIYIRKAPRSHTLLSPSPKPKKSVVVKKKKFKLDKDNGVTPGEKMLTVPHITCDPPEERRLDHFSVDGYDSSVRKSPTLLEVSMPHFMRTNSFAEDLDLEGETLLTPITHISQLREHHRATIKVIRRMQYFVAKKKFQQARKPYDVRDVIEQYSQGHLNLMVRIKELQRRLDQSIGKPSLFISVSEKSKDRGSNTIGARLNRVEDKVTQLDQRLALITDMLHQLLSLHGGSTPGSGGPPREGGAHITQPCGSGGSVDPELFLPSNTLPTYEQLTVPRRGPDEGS
KCNK3 inh: human KCNK3 channel inhibition, primary screen | AID 602410 | CHO-KCNK3 thallium flux, FluxOR fluorescence; active compounds read low | B-score at 10 µM | 340,000 compounds, 0.84% hits | O14649;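 active = B-score under library mean minus 4 SD, starting fluorescence ratio at most library mean plus 5 SD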;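 note: more negative B-score means stronger inhibition of thallium flux through KCNK3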
KCNK9 block: inhibitors of human KCNK9 two-pore domain potassium channel. Q9NPC2. B-score at 10 µM. 310,000 compounds, 1.2% hits. HEK293 KCNK9, FluxOR thallium flux fluorescence; active compounds read low;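 active = ratio B-score over 3 SD below the library mean, with starting fluorescence within 5 SD of its mean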;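 note: negative B-score means less thallium flux so channel inhibition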
KCNQ1 act: potentiates or activates the human KCNQ1 potassium channel; P51787; CHO-K1 KCNQ1, thallium flux FluxOR fluorescence; active compounds read high; B-score at 10 µM; 310,000 compounds, 0.35% hits; AID 2648;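 active = fluorescence ratio B-score, a plate-corrected score, at least three library SD, with initial intensity B-score within 5 SD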
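System: Stable KCNQ1 CHO-K1 line | Incubation: 90 min dye loading and 20 min compound exposure, both at room temperature | Measure: Ratio B score | Medium: Assay buffer for compound exposure, DMSO matched across wells | Compound dosing: Single-concentration screen | Probe or stimulus: K+/Tl+ depolarizing stimulus | Measured by: Kinetic FluxOR fluorescence, 10 s baseline plus 110 s post-stimulus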
KCNK9 inh conf: confirmation of human KCNK9 potassium channel inhibitors | inhibition, % at 10 µM | shares compounds with KCNK9 block | HEK293 KCNK9 cells, FluxOR thallium flux fluorescence | 4,900 compounds, 43% hits | AID 492992;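 active = thallium signal inhibited by more than 5 SD of the compound-free buffer control wells, on both duplicate plates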;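 note: 0% = assay buffer control wells without compound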
Kir2-1 spec: tests whether KCNK9 modulators also affect mouse Kir2.1; shares compounds with KCNK9 block; Kir2.1 cells, FluxOR thallium flux fluorescence; inhibition, % at 10 µM; 4,900 compounds, 4% hits;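 active = thallium signal drop more than 5 SD beyond the mean of the no-compound control wells, seen in both duplicate plates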;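 note: signal is fluorescence rise after thallium addition divided by baseline fluorescence; plate controls were assay buffer only for no effect and full block by chlorpromazine control for full effect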
KCNK9 uninduced: second check of KCNK9 modulator effects in non-induced HEK293 cells; shares compounds with KCNK9 block; FluxOR thallium flux; inhibition, % at 10 µM; 4,900 compounds, 40% hits; AID 492997;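 active = thallium signal drop beyond 5 SD of the untreated control mean, on both duplicate plates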;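 note: plate controls were buffer only IC0 wells for no effect and SID17386958 at its maximal inhibitory level for full effect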
KCNK3 confirm: human KCNK3 channel inhibition, confirmation assay | CHO-KCNK3 thallium flux, FluxOR fluorescence; 0% buffer, 100% carvedilol maximal block | 2,400 compounds, 99% hits | shares compounds with KCNK3 inh | ratio percent of control, % at 10 µM;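 active = ratio percent of control, averaged over triplicates, above buffer control mean plus 5 SD, cut at about 64% in these data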;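 note: ratio is the fluorescence rise from min to max over baseline after thallium stimulus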
KCNK3 uninduced: activity in cells without induced KCNK3 expression; 2,400 compounds, 40% hits; shares compounds with KCNK3 inh; non-induced KCNK3 parental cells, FluxOR thallium flux; active compounds read low; thallium flux ratio (lower = more inhibition) at 10 µM;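 active = thallium flux ratio, averaged over three wells, more than 5 SD below the buffer control mean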;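 note: host cells are CHO cells without KCNK3 induction; ratio is peak minus trough fluorescence over baseline then normalized to buffer controls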
Active calls of the source: *; i = inactive; nt = no result given. Shown are actives, neighbours in structure and some others; about 3.7% of the full set was active somewhere.

SMILES	hERG rescue	Kir21 block	KCNQ1 block	KCNK3 inh	KCNK9 block	KCNQ1 act	KCNK3 confirm	KCNK3 uninduced	others
COc1ccc(OC)c(CN2CCCC(C(=O)c3sccc3C)C2)c1 (centres undefined)	-13	-1.9	i	i	i	i	nt	nt	KCNK9 inh conf=i;Kir2-1 spec=i;KCNK9 uninduced=i
Cc1cc(OCC(=O)O)c2c3c(c(=O)oc2c1)CCCC3	-3	-0.28	i	i	i	i	nt	nt
FC(F)(F)c1cccc(C2NCc3ccccc3-n3cccc32)c1 (centres undefined)	-6	-2.4	i	i	i	i	nt	nt
CCC(=O)c1cn(Cc2ccccc2)c2ccccc12	-21	0.01	i	i	i	i	nt	nt
Cc1cccc(CN2CCN(c3ccc(Cl)cc3)CC2)c1	-21	-1.9	i	i	i	i	nt	nt	KCNK9 inh conf=i;Kir2-1 spec=i;KCNK9 uninduced=i
COC(=O)C1=C(c2cc3ccccc3s2)C[C@@H]2CC[C@H]1N2C(=O)NC1CCCCC1	-11	-1.4	i	i	i	i	nt	nt
Fc1ccc(CN2CCN(c3ccc(Cl)cc3)CC2)cc1	-6	-0.07	i	i	i	i	nt	nt
CCCCn1c(O)c(C(CC)=NCc2ccc3c(c2)OCO3)c(=O)[nH]c1=O	-9	0.32	i	-9.7*	-6.9*	i	117*	i
COc1cccc(C(=O)C2CCCN(Cc3cccc4c3OCO4)C2)c1 (centres undefined)	-7	-2.9	i	i	i	i	nt	nt	KCNK9 inh conf=i;Kir2-1 spec=i;KCNK9 uninduced=i
O=C1/C(=C\c2ccncc2)N2CCC1CC2	-2	0.39	i	i	i	i	nt	nt
Cc1ccc(C(=O)N2CC2C)cc1 (centres undefined)	nt	nt	nt	i	nt	nt	nt	nt
COC(=O)C(O)(c1ccc(NC(=S)NC(=O)c2ccccc2)cc1)C(F)(F)F (centres undefined)	-7	-2.1	i	i	-9.7*	i	nt	nt	KCNK9 inh conf=46%*;Kir2-1 spec=i;KCNK9 uninduced=26%*
N#Cc1ccccc1Cn1cc(C(=O)c2ccccc2F)c2ccccc21	-10	0	i	i	i	i	nt	nt
CC(C)(C)NC(=O)NC(=O)CN1CC=C(c2ccccc2)CC1	-9	0	i	i	i	i	nt	nt	KCNK9 inh conf=i;Kir2-1 spec=i;KCNK9 uninduced=i
Cc1ccccc1-n1c(C)cc(/C=C2/C(=O)NC(=O)N(Cc3ccco3)C2=O)c1C	-17	-1.6	i	i	-15*	i	138*	0.11*	KCNK9 inh conf=34%*;Kir2-1 spec=i;KCNK9 uninduced=32%*
COc1ccc(C2=NCC(=O)N(CC(=O)NCc3ccco3)c3sc4c(c32)CCCC4)cc1	-6	0.88	i	-8.9*	i	i	104*	i
COc1ccc(OC)c(NP(=O)(Oc2ccccc2)Oc2ccccc2)c1	-5	-2	i	i	i	i	nt	nt
c1ccc2nc(N3CCNCC3)ccc2c1	nt	nt	nt	i	nt	nt	nt	nt
COc1ccc(CN2CCCC(C(=O)c3ccccc3SC)C2)cc1O (centres undefined)	-20	0	i	i	i	i	nt	nt
COc1ccc(C(=O)C2CCCN(Cc3ccc(F)cc3F)C2)cc1F (centres undefined)	-6	-2	i	i	i	i	nt	nt	KCNK9 inh conf=i;Kir2-1 spec=i;KCNK9 uninduced=i
COc1ccc2nc(/N=C/c3c(O)n(-c4cccc(Cl)c4)c(=O)[nH]c3=O)sc2c1	-4	-1.4	i	i	i	i	nt	nt
Cc1ccc(CN2CCCN(Cc3ccccc3C)S2(=O)=O)cc1	4	-1.9	i	-10*	-6.8*	i	121*	i
O=c1c2ccccc2nc(/C=C\c2ccccc2[N+](=O)[O-])n1-c1ccccc1O	-14	0.64	i	-10*	i	i	112*	0.14*
COc1ccc(CN2CCCC(C(=O)c3ccc(Cl)cc3)C2)c(OC)c1 (centres undefined)	-12	-5.2*	i	i	i	i	nt	nt	KCNK9 inh conf=i;Kir2-1 spec=i;KCNK9 uninduced=i
Clc1ccc(CCC(Cn2ccnc2)Sc2c(Cl)cccc2Cl)cc1 (centres undefined)	nt	nt	nt	-14*	nt	nt	120*	0.15*
SMILES	hERG rescue	Kir21 block	KCNQ1 block	KCNK3 inh	KCNK9 block	KCNQ1 act	KCNK3 confirm	KCNK3 uninduced	others
O=c1c(C=NCc2cccs2)c(O)n(C2CCCCC2)c(=O)n1C1CCCCC1	-7	0.35	i	i	i	i	nt	nt	KCNK9 inh conf=i;Kir2-1 spec=i;KCNK9 uninduced=i
O=C1/C(=C/c2cc3c(cc2Cl)OCO3)N2CCC1CC2	-10	-0.05	i	nt	i	i	nt	nt
C#C[C@]1(O)CC[C@H]2[C@@H]3CCC4=Cc5nc6nc7ccccc7n6cc5C[C@]4(C)[C@H]3CC[C@@]21C	nt	nt	nt	-16*	nt	nt	132*	0.12*
CC(=NCc1cccnc1)c1c(O)n(-c2ccccc2C)c(=O)[nH]c1=O	-13	-0.08	i	i	i	i	nt	nt
O=C(O)c1cccc2c1NC(c1cccc([N+](=O)[O-])c1)C1CC(Sc3ccccc3[N+](=O)[O-])C(Cl)C21 (centres undefined)	-3	0.11	i	i	i	16*	nt	nt	KCNK9 inh conf=i;Kir2-1 spec=i;KCNK9 uninduced=i
CC1CCC(C(C)C)C(OC(=O)Cn2c(COc3ccccc3)[n+](C)c3ccccc32)C1 (centres undefined)	-41	-17*	10*	-8.9*	-12*	i	122*	i	KCNK9 inh conf=74%*;Kir2-1 spec=77%*;KCNK9 uninduced=i
OC1(CN2CCOCC2)C2CC3CC(C2)CC1C3 (centres undefined)	-9	0.2	i	i	i	i	nt	nt
CNC(=O)c1cccn(Cc2ccc(C(F)(F)F)cc2)c1=O	-2	0.15	i	i	i	i	nt	nt

Compound activity deposited in PubChem by Johns Hopkins Ion Channel Center.
